The source of these data is PMC2765218 (Nature biotechnology, 2009).

This assay relates to mutant HTT. It counts as cell-based, human. Particulars: GM04281 cells. Summed up:
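GM04281 fibroblasts (heterozygous for mutant HTT) were grown in MEM with 10% heat-inactivated FBS and plated 2 days before treatment. PNA-peptide conjugate stocks were heated 65 °C for 5 min, then added in OptiMEM; medium was replaced after 24 h and cells were harvested about 4 days later. BCA-normalised lysates ran on 5% Tris-acetate SDS-PAGE (ice bath) to separate wild-type and mutant HTT. Anti-HTT immunoblot with β-actin loading control; densitometry gave % inhibition versus control from triplicate experiments. Dose-response fit: y=100(1−x^m/(n^m+x^m)).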

K-GGCGGCTGTTGCTGCTGCT-K8 [3J/HTT]: the “selectivity (wild-type IC50/mutant IC50), HTT” value was found to be 5 fold.
